The record followed here is paper PMC4743058 (Genes & Development, 2016).

Where a SMILES comes first, the peptide text is derived from it. The star is where a group is joined. Cbz = O=C(OCc1ccccc1)*

In one test the test system is Lj-p53. The test is described as follows: Lj-p53 degradation in p53/Mdm2 double-knockout cells. It counts as cell-based. Conditions: 4 h before harvest, Western blot, lane 4. For orientation: In western blotting, separated proteins are transferred to a membrane and probed.
The next test concerns Hs-p53. The test is described as follows: Hs-p53 degradation in p53/Mdm2 double-knockout cells. Conditions: 4 h before harvest, Western blot. It counts as cell-based, human; expressed in mouse embryonic fibroblasts.
Another test has as its system Hs-p53–HDM2^Nterm. Kind of test: In vitro pull-down of Hs-p53 by HDM2Nterm in presence of inhibitor. Conditions: in vitro translated proteins, inhibitor 30 min, Fig. 7A lanes 1–3. It counts as binding, human.
Another test has as its system Hs-p53–Lj-Mdm2^Nterm. The test is described as follows: In vitro pull-down of Hs-p53 by Lj-Mdm2Nterm in presence of inhibitor. It counts as binding, human p53; lamprey (Lethenteron japonicum) Mdm2. Conditions: in vitro translated proteins, inhibitor 30 min, Fig. 7A lanes 4–6.
For the next test, the system named is Lj-p53–Lj-Mdm2^Nterm. Kind of test: In vitro pull-down of Lj-p53 by Lj-Mdm2Nterm in presence of inhibitor. It counts as binding, lamprey (Lethenteron japonicum). The settings on record: Fig. 7A. In a few lines: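 Anti-HA antibody (1 µg per 10 µL Protein G beads, 1 h in PBST–3% BSA) captured in vitro translated HA-tagged Mdm2 N-terminal bait (30 min, rotating). Test compound was added at the required concentrations for 30 min, with DMSO as control. In vitro translated Flag-Lj-p53 was then added for 1 h. Beads were washed, and eluates were heated 5 min at 95°C, run on SDS-PAGE and immunoblotted with HRP anti-Flag.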

On to `CC(C)C[C@@H](C=O)NC(=O)[C@H](CC(C)C)NC(=O)[C@H](CC(C)C)NC(=O)OCc1ccccc1` [MG132] (Cbz-Leu-Leu-Leu-aldehyde), for which the “block of Lj-Mdm2-mediated Lj-p53 reduction by proteasome inhibitor” value in the test on Lj-p53 was “partially blocked”. In the test on Hs-p53, the “block of Lj-Mdm2-mediated Hs-p53 degradation by proteasome inhibitor” value is on record as “only partially blocked”.
With Nutlin, the “block of binding of Hs-p53 to HDM2Nterm” value with Hs-p53–HDM2^Nterm is “could block the binding of Hs-p53 to HDM2^Nterm”. Further, the “block of binding of Hs-p53 to Lj-Mdm2Nterm” value in the test with Hs-p53–Lj-Mdm2^Nterm is “not by Nutlin”. Besides, the “block of binding of Lj-p53 to Lj-Mdm2Nterm” value in the test with Lj-p53–Lj-Mdm2^Nterm (in vitro translated proteins, inhibitor 30 min) was “not by Nutlin”. For the same compound, in the test with Lj-p53–Lj-Mdm2^Nterm (inferred from pull-down), the “interaction with the p53-binding pocket in Lj-Mdm2Nterm” value is “interacts poorly, if at all”.
